LEDGF integ inh: blockers of LEDGF/p75-dependent integrase strand transfer – biochemical, TR-FRET, high throughput, primary screen; HIV-1 integrase (with human LEDGF/p75); TR-FRET IN-LEDGF/p75 DNA integration, Eu/Cy5; inhibition, % at 3.7 µM; 370,000 compounds, 0.64% hits; AID 743269, 2014;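 active means inhibition above the screen-wide mean plus 3 SD, cut at about 13% in these data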;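 further: signal is the Cy5 over europium emission ratio at 671 and 618 nm; 0% = plate median of compound wells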
MBD2 inh: inhibitors of MBD2 binding to methylated DNA, primary screen, biochemical, TR-FRET, DNA-binding domain, human; inhibition, % at 4.4 µM; 370,000 compounds, 0.31% hits; Methyl-CpG-binding domain protein 2 (Homo sapiens), Q9UBB5; MBD2 binding to methylated oligonucleotide; in the data active means inhibition above about 13%
ATG4B inhibitor: ATG4B protease inhibitors, primary screen, biochemical, fluorescence, uHTS; Cysteine protease ATG4B (Homo sapiens), Q9Y4P1; 340,000 compounds, 0.51% hits; inhibition, % at 8.33 µM; ATG4B cleavage of LC3-PLA2, NBD-HPC fluorescence, 1 h; AID 504462, 2011; in the data active means inhibition above about 40%
Target sequence (Q9Y4P1 whole entry, looked up): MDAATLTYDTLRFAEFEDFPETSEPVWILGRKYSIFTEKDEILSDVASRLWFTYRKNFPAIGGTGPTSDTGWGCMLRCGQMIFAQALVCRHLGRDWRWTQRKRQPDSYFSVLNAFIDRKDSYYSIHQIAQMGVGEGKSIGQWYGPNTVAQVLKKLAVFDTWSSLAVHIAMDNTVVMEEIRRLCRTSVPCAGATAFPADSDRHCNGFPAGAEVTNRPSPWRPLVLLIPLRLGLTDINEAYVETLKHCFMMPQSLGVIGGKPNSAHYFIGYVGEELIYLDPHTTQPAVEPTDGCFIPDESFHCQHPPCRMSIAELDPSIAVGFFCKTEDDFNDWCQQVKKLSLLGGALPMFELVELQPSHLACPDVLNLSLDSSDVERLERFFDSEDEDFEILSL
CSN deneddyl inh: inhibitors of CSN-mediated cullin deneddylation, primary screen, biochemical, fluorescence polarization, uHTS; COP9 signalosome complex subunit 5 (Homo sapiens), Q92905; Purified CSN, SCF-Nedd8-OG deneddylation; inhibition, % at 12.5 µM; 360,000 compounds, 0.38% hits;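 active means pattern-corrected inhibition above about 35%, with an unprinted fluorescence ratio check between 0.5 and 1.5, limit read from the data, passing the limit was not always enough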;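 further: 0% = enzyme with substrate and 100% = substrate without enzyme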
Target sequence (Q92905 whole entry, looked up, one chain of several): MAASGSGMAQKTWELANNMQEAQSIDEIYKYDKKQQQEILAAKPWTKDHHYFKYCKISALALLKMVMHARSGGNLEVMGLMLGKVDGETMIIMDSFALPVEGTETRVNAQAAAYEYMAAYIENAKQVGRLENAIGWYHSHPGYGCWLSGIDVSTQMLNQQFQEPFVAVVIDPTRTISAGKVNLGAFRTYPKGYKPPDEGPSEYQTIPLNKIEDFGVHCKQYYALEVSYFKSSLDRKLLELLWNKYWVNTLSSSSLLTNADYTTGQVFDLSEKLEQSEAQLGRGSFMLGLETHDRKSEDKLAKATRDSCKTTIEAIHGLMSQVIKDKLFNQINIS
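Assay system: Purified human Csn5 enzyme expressed in HEK293T cells | Amount: Enzyme 0.24 nM | Measured by: Fluorescence polarization readout | Medium: Tris/NaCl/DTT buffer, pH 7.5 | Compound dosing: One concentration, 12.5 µM, 0.25% DMSO | Times: 90 min incubation of compound, enzyme and substrate at room temperature | Control set: no-enzyme wells high, enzyme-with-substrate wells low | Read-out: % inhibition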
UHRF1 MBD2 ctr: UHRF1 methylated DNA binding inhibitors, primary screen, counter-screen for MBD2 inhibitor project, biochemical, TR-FRET, human UHRF1, single concentration; E3 ubiquitin-protein ligase UHRF1 (Homo sapiens), Q96T88; UHRF1 binding to methylated oligo; inhibition, % at 4.4 µM; 370,000 compounds, 0.75% hits;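 further: UHRF1 SRA domain binding a hemimethylated CpG hairpin DNA probe; 0% = median of test compound wells and 100% = reference inhibitor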
rCAG binder: binders of r(CAG) RNA repeats, primary screen, biochemical, fluorescence; r(CAG) RNA repeat, TO-PRO-1 dye displacement fluorescence; 370,000 compounds, 1.3% hits; inhibition, % at 3 µM;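 active means inhibition above the plate cutoff, the mean of all test compounds on that plate plus 3 SD, cut at about 35% in these data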;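 further: 0% = DMSO alone and 100% = 100 µM mitoxantrone as full dye displacement; higher means more dye released from RNA so lower well fluorescence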
UHRF1 DNA bind: UHRF1 methylated DNA binding inhibitors, counter-screen for MBD2 inhibitor project, biochemical, TR-FRET, human UHRF1. 1,000 compounds, 25% hits. UHRF1 binding to methylated oligonucleotide. shares compounds with MBD2 inh. inhibition, % at 4.4 µM;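 further: UHRF1 SRA domain binding a labeled hemimethylated CpG hairpin DNA; 0% = vehicle only and 100% = reference inhibitor with vehicle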
MBD2 DBD conf: inhibitors of MBD2 binding to methylated DNA, confirmation, biochemical, TR-FRET, DNA-binding domain, human. TR-FRET MBD2-DBD binding to methylated oligonucleotide. inhibition, % at 4.4 µM. 1,000 compounds, 26% hits. shares compounds with MBD2 inh; in the data active means inhibition above about 14%
Active calls of the source: *. In the library only some 3.1% were active in any assay of this set; here they are far more common. Unless noted, no stated cut-off is given here; in the data, active means inhibition above about 21%; inactive means the rest.

How did O=C(Nc1ccc(C(O)(C(F)(F)F)C(F)(F)F)cc1)c1ccc(F)cc1F do in these assays?
LEDGF integ inh: -2; MBD2 inh: 4; UHRF1 MBD2 ctr: 0

Results for N#Cc1ccc(CSc2nc3sc4c(c3c(=O)n2-c2ccc(Br)cc2)CCCC4)cc1 ?
LEDGF integ inh: 2; MBD2 inh: 4; UHRF1 MBD2 ctr: 2; rCAG binder: 6

Results for Cc1cc(NCCCCCCCNc2cc(C)nc3cc([N+](=O)[O-])ccc23)c2ccc([N+](=O)[O-])cc2n1 ?
LEDGF integ inh: 0; MBD2 inh: 21*; ATG4B inhibitor: 24; CSN deneddyl inh: 106; UHRF1 MBD2 ctr: 30*; rCAG binder: 18; UHRF1 DNA bind: 38*; MBD2 DBD conf: 49*

Results for CCCCCNC(=O)N[C@H](C(=O)O)C(C)C ?
LEDGF integ inh: 2; MBD2 inh: 16*; ATG4B inhibitor: 2; CSN deneddyl inh: 2; UHRF1 MBD2 ctr: 1; rCAG binder: -2; UHRF1 DNA bind: 8; MBD2 DBD conf: 5

How did CSc1nnc(NC(=O)c2ccc3c(c2)OCO3)s1 do in these assays?
LEDGF integ inh: 0; MBD2 inh: 2; ATG4B inhibitor: -9; CSN deneddyl inh: 4; UHRF1 MBD2 ctr: 0; rCAG binder: -2

What do the screens show for `COc1cc2c(cc1OC)CN(C(=O)CCOc1ccccc1C)CC2`?
LEDGF integ inh: -4; MBD2 inh: 14*; ATG4B inhibitor: -7; CSN deneddyl inh: 1; UHRF1 MBD2 ctr: 1; rCAG binder: -1; UHRF1 DNA bind: 3; MBD2 DBD conf: 1

Results for CNS(=O)(=O)c1cccc(C(=O)OCC(=O)Nc2ccccc2F)c1 ?
LEDGF integ inh: 0; MBD2 inh: 17*; ATG4B inhibitor: -1; CSN deneddyl inh: -9; UHRF1 MBD2 ctr: 26*; rCAG binder: 0; UHRF1 DNA bind: 4; MBD2 DBD conf: 2

How did Cc1c(C(=O)N2CCCCCC2)c(S(=O)(=O)Nc2ccccc2F)c(C)n1C do in these assays?
LEDGF integ inh: -1; MBD2 inh: 0; ATG4B inhibitor: 4; CSN deneddyl inh: 0; UHRF1 MBD2 ctr: 5; rCAG binder: -6

What do the screens show for `CCOc1ccc(C(=O)Nc2cc(-c3nc4ccccc4[nH]3)ccc2C)cc1[N+](=O)[O-]`?
LEDGF integ inh: 2; MBD2 inh: 0; ATG4B inhibitor: 23; CSN deneddyl inh: 4; UHRF1 MBD2 ctr: 1; rCAG binder: 25

What do the screens show for `Cc1ccccc1N1CC2=C(C1=O)C(c1ccccc1)NC(=O)N2C` (stereo unspecified)?
LEDGF integ inh: 0; MBD2 inh: 0; ATG4B inhibitor: -2; CSN deneddyl inh: 5; UHRF1 MBD2 ctr: 3; rCAG binder: -8

How did CCN(CC)CC(=O)n1c2c(c3ccccc31)CCCC2 do in these assays?
LEDGF integ inh: 1; MBD2 inh: -3; ATG4B inhibitor: -4; CSN deneddyl inh: 1; UHRF1 MBD2 ctr: -4; rCAG binder: -3

How did CC(=O)NC1CCCCN(Cc2cccc(F)c2)C1=O (stereo unspecified) do in these assays?
LEDGF integ inh: -1; MBD2 inh: 2; UHRF1 MBD2 ctr: -1; rCAG binder: -1

How did NC1=NC(=O)C(=Cc2ccccc2)S1 do in these assays?
LEDGF integ inh: 2; MBD2 inh: -5; ATG4B inhibitor: 7; CSN deneddyl inh: 2; UHRF1 MBD2 ctr: -3; rCAG binder: 3

What do the screens show for `Cc1ccc(-n2c(SCC(=O)Nc3ccc(N4CCOCC4)cc3)nc3ccccc3c2=O)cc1`?
LEDGF integ inh: 1; MBD2 inh: -1; ATG4B inhibitor: 7; CSN deneddyl inh: -2; UHRF1 MBD2 ctr: 1; rCAG binder: 9

Results for O=C(NCCc1ccccc1)c1ccc2nc(-c3ccco3)c(-c3ccco3)nc2c1 ?
ATG4B inhibitor: 18; CSN deneddyl inh: 44

Results for CCOC(=O)C(Cc1ccc(NC(C)=O)cc1)N1C(=O)c2ccccc2C1=O (stereo unspecified) ?
LEDGF integ inh: 2; MBD2 inh: 17*; ATG4B inhibitor: -5; CSN deneddyl inh: 5; UHRF1 MBD2 ctr: 20; rCAG binder: 3; UHRF1 DNA bind: 2; MBD2 DBD conf: -1

Results for CC(C)C(NS(=O)(=O)c1cccc2nsnc12)C(=O)N1CCn2c1nc1ccccc12 (stereo unspecified) ?
LEDGF integ inh: -2; MBD2 inh: 14*; ATG4B inhibitor: -10; CSN deneddyl inh: 3; UHRF1 MBD2 ctr: 0; rCAG binder: 2; UHRF1 DNA bind: 2; MBD2 DBD conf: 0

How did Cc1c[n+]([O-])n(-c2ccc(C(=O)O)cc2)n1 do in these assays?
LEDGF integ inh: -4; MBD2 inh: 15*; ATG4B inhibitor: 2; CSN deneddyl inh: 0; UHRF1 MBD2 ctr: 21; rCAG binder: 4; UHRF1 DNA bind: 10; MBD2 DBD conf: 6

What do the screens show for `O=C(O)CSc1ncn[nH]1`?
LEDGF integ inh: 3; MBD2 inh: 13*; ATG4B inhibitor: -1; CSN deneddyl inh: -1; UHRF1 MBD2 ctr: 15; rCAG binder: -1; UHRF1 DNA bind: 7; MBD2 DBD conf: 1

How did O=C(Nc1ccc(Cl)cc1Cl)O[C@@H]1CC[C@@]23CCCN2C(=O)CCC[C@H]3C1 do in these assays?
LEDGF integ inh: -2; MBD2 inh: 6; UHRF1 MBD2 ctr: 5

What do the screens show for `Cc1ccccc1Cn1cc(CN2[C@@H](C)COc3cc(Br)ccc3S2(=O)=O)nn1`?
LEDGF integ inh: 2; MBD2 inh: 1; UHRF1 MBD2 ctr: -2; rCAG binder: 0

How did C=C(C)C(=O)Nc1cccc(C2=NOC3(C2)C[C@@H](C(N)=O)N(C(=O)CC(c2ccccc2)c2ccccc2)C3)c1 (stereo partly specified) do in these assays?
LEDGF integ inh: 3; MBD2 inh: 26*; ATG4B inhibitor: -33; CSN deneddyl inh: 17; UHRF1 MBD2 ctr: 63*; rCAG binder: 4; UHRF1 DNA bind: 60*; MBD2 DBD conf: 42*

Screening results deposited in PubChem BioAssay by several laboratories.
